High-throughput results (PubChem)
SIRT5 block = inhibitors of human sirtuin-5 desuccinylase; Q9NXA8; inhibition, % at 15 µM; Purified SirT5, succinyl-peptide AMC, trypsin-coupled fluorescence; 330,000 compounds, 1.1% hits; in the data active = inhibition above about 15%
Target sequence (Q9NXA8 whole entry, looked up): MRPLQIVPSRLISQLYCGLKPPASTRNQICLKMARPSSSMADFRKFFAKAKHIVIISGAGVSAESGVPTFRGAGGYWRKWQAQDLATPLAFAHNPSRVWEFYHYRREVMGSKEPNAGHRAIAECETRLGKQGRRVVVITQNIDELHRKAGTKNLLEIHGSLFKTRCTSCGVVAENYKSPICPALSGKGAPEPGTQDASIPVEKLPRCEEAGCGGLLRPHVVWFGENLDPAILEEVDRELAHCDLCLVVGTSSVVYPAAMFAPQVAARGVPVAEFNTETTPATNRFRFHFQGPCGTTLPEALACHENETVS
DENV2 CPE = DENV2-induced cell death inhibition; DENV2-infected cells, cytopathic effect rescue, plate reader; CPE inhibition, % at 9.99 µM; 350,000 compounds, 1.7% hits; in the data active = CPE inhibition above about 20%, passing the limit was not always enough; tested in BHK-21 cells;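 note: 0% = median of neutral control wells and 100% = median of positive control wells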
E-selectin induc = E-selectin induction on HUVECs; P16581; 260,000 compounds, 0.37% hits; activation, % at 7.58 µM; HUVEC E-selectin immunofluorescence imaging; normalized: neutral wells 0, TNF-alpha wells 100;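 active = mean E-selectin-positive cell signal at least 10% of the positive control, reached in at least 60% of replicates, without over 20% cell loss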
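Test system: HUVEC; input: 3,000 HUVEC/well; measured by: immunofluorescence imaging; read-out: % PE-positive cells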
Numbers without * were called inactive. Rows were chosen to be rich in hits. Some 2.8% of all compounds tested hit in one or more screens of this group.

What do the screens show for `COc1ccc(C#Cc2cnc3c(c2)C(=O)N([C@@H](C)CO)C[C@@H](C)[C@@H](CN(C)CC2CCCC2)O3)cc1`?
SIRT5 block: 2.3; DENV2 CPE: 13.7; E-selectin induc: 1.7

How did O=C(NCc1ccc(Cl)c(Cl)c1)c1cc(C2CCCCN2C(=O)OCCF)on1 (centres undefined) do in these assays?
SIRT5 block: 0.1; DENV2 CPE: 29.6*; E-selectin induc: 1.6

How did O=C(Cc1ccncc1)NCC[C@H]1CC[C@H](NC(=O)C2CCC2)[C@H](CO)O1 do in these assays?
SIRT5 block: 1.9; DENV2 CPE: -5.7; E-selectin induc: -0.5

How did O=C(NS(=O)(=O)c1ccccc1[N+](=O)[O-])[C@H]1O[C@@H](n2ccc(=O)[nH]c2=O)[C@H](O)[C@@H]1O do in these assays?
SIRT5 block: -1.4; DENV2 CPE: -6.6; E-selectin induc: 0.6

How did C[C@@H]1CN([C@H](C)CO)S(=O)(=O)c2ccc(-c3cncnc3)cc2O[C@H]1CN(C)C(=O)C1CCC1 do in these assays?
SIRT5 block: 15.0; DENV2 CPE: 19.2; E-selectin induc: 1.1

How did Cn1c(=O)c2c(nc(OCCc3ccccc3)n2C)n(C)c1=O do in these assays?
SIRT5 block: 25.8*; DENV2 CPE: 0.1; E-selectin induc: -0.1

What do the screens show for `C[C@@H]1CN([C@@H](C)CO)S(=O)(=O)c2ccc(/C=C/c3ccccc3)cc2O[C@H]1CN(C)C(=O)Nc1ccc(F)cc1`?
SIRT5 block: 14.4; DENV2 CPE: 11.2; E-selectin induc: 0.9

What do the screens show for `CCCCCCN1C[C@@H](O)[C@H](n2cc(-c3ccc(F)cc3)nn2)C[C@@H]1c1ccc(C)cc1`?
SIRT5 block: -1.4; DENV2 CPE: 71.7*; E-selectin induc: 0.5

How did CCCNC(=O)[C@H]1[C@H](CO)[C@H]2Cn3c(ccc(-c4ccccc4OC)c3=O)[C@H]2N1CC do in these assays?
SIRT5 block: 1.2; DENV2 CPE: -1.8; E-selectin induc: -0.4

Results for CCOC(=O)C1(Cc2cccc(OC)c2)CCCN(Cc2c(C)nn(C(C)C)c2C)C1 (centres undefined) ?
SIRT5 block: -1.8; DENV2 CPE: 19.3; E-selectin induc: -0.2

What do the screens show for `C[C@@H]1CCCCO[C@@H](CN(C)Cc2ccc3c(c2)OCO3)[C@H](C)CN([C@H](C)CO)C(=O)c2cc(NC(=O)c3ccccc3)ccc2O1`?
SIRT5 block: 12.1; DENV2 CPE: 17.6; E-selectin induc: 0.8

What do the screens show for `COc1ccc2c3c(n(C)c2c1)[C@@H](CO)NCC31CN(C(=O)Nc2ccc(F)cc2F)C1`?
DENV2 CPE: -7.8; E-selectin induc: -0.4

Results for COc1cccc(S(=O)(=O)Nc2ccc3c(c2)C(=O)N(C)[C@@H]2CC[C@H](CC(=O)O)O[C@H]2CO3)c1 ?
DENV2 CPE: -1.0; E-selectin induc: -0.1

How did C[C@@H]1CN([C@H](C)CO)C(=O)Cc2cc(NC(=O)CCCN(C)C)ccc2O[C@H]1CN(C)C do in these assays?
SIRT5 block: -2.1; DENV2 CPE: 16.0; E-selectin induc: 0.5

Results for C[C@H](NC(=O)[C@@H]1[C@@H](CO)[C@@H]2Cn3c(cccc3=O)[C@H]1N2C(=O)C1CCCC1)c1ccccc1 ?
SIRT5 block: 0.9; DENV2 CPE: -2.9; E-selectin induc: 0.0

Results for CCC(=O)N[C@@H]1CC[C@H](CCn2cc(C3CC3)nn2)O[C@H]1CO ?
SIRT5 block: -0.4; DENV2 CPE: 4.8; E-selectin induc: -0.4

Results for COc1ccc(NC(=O)N(C)C[C@@H]2Oc3ccc(NC(=O)c4ccncc4)cc3C(=O)N([C@H](C)CO)C[C@H]2C)cc1 ?
SIRT5 block: -2.7; DENV2 CPE: 15.1; E-selectin induc: -8.3

Results for COC(=O)c1cn(C(=O)c2ccccc2Cl)c2ccccc12 ?
SIRT5 block: 26.0*; DENV2 CPE: -0.1

How did CC(NC(=O)CN1CCCC1)c1ccccc1 (centres undefined) do in these assays?
DENV2 CPE: 23.6*

How did CN1CCN(c2ncnc3c2ncn3[C@H]2CN(Cc3ccc(Cl)cc3)C[C@@H](CO)O2)CC1 do in these assays?
DENV2 CPE: 34.8*

What do the screens show for `CN(Cc1ccsc1)C(=O)CCc1nnc(Cc2c[nH]c3ccccc23)o1`?
SIRT5 block: -3.7

What do the screens show for `O=[N+]([O-])c1ccc(N2CCN(c3ccc([N+](=O)[O-])cc3CO)CC2)c(CO)c1`?
SIRT5 block: -4.7; DENV2 CPE: 8.0; E-selectin induc: 45.1*

Results for COCC#Cc1ccc([C@H]2[C@@H](CO)N3CCCCN(Cc4cncnc4)C[C@@H]23)cc1 ?
SIRT5 block: -6.0; DENV2 CPE: 16.5; E-selectin induc: -0.2

What do the screens show for `CCCN1C[C@@H](C)[C@@H](OC)CN(C)C(=O)c2cc(NC(=O)Nc3ccccc3F)ccc2OC[C@H]1C`?
SIRT5 block: 4.6; DENV2 CPE: 6.0; E-selectin induc: 0.1

How did O=C(OCC(=O)c1c[nH]c2ccccc12)c1cccc([N+](=O)[O-])c1 do in these assays?
SIRT5 block: -3.5; DENV2 CPE: 80.1*; E-selectin induc: 1.5

What do the screens show for `C[C@@H]1CN([C@H](C)CO)C(=O)c2cc(-c3cccnc3)cnc2O[C@H]1CN(C)C(=O)c1ccccc1F`?
SIRT5 block: -2.2; DENV2 CPE: 0.9; E-selectin induc: -0.2

How did CCC1=C(OC(=O)N(CC)CC)N2C(=O)OC(=NCCOC)[C@]2(Cc2ccccc2)[C@H]2C1=CC[C@H]1C(=O)N(C)C(=O)[C@H]12 do in these assays?
DENV2 CPE: 7.0; E-selectin induc: -0.3

How did O=C(Nc1cccc(F)c1)c1ccc(S(=O)(=O)N2CCCCC2)cc1 do in these assays?
SIRT5 block: -15.2; DENV2 CPE: 113.8*; E-selectin induc: -1.5

How did O=C(OCC(=O)c1ccc[nH]1)c1ccc(Br)cc1 do in these assays?
SIRT5 block: -0.2; DENV2 CPE: 0.7; E-selectin induc: -0.2

Results for C[C@H](CO)N1C[C@H](C)[C@H](CN(C)C(=O)C2CC2)Oc2cc(C3=CCCCC3)ccc2S1(=O)=O ?
SIRT5 block: 1.7; DENV2 CPE: 0.5; E-selectin induc: -0.5

How did CC(C)(C)c1ccc(OC(=O)N2CCOCC2)cc1 do in these assays?
SIRT5 block: 15.7*; DENV2 CPE: -5.0

Results for C[C@@H]1CN([C@@H](C)CO)C(=O)c2cccc(NS(=O)(=O)c3ccccc3)c2O[C@@H]1CN(C)Cc1ccc(C(F)(F)F)cc1 ?
SIRT5 block: -1.2; DENV2 CPE: 5.9; E-selectin induc: 0.0

How did O=c1cc(-c2ccccc2Cl)oc2ccc([N+](=O)[O-])c(O)c12 do in these assays?
DENV2 CPE: -3.9; E-selectin induc: -0.1

How did CN1C(=O)[C@H]2[C@@H](/C=C/c3ccccc3)N3C(=O)CN(Cc4ccccc4)C(=O)[C@@]3(C)[C@H]2C1=O do in these assays?
DENV2 CPE: 0.6; E-selectin induc: 0.0
